# In the library only some 2.7% were active in any assay of this set; here they are far more common.
# AF4-AF9 inh: blocks AF4 peptide binding to human AF9 | P42568 | AlphaScreen, biotin-AF4 peptide binding to FLAG-AF9 | inhibition, % at 10 µM | 350,000 tested, 0.47% active;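 active means every replicate reaching a set inhibition limit, whatever the replicate mean, cut at about 25% in these data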;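 further: 0% = plate neutral control median and 100% = total signal loss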
# SIRT5 block: blocks human SIRT5 desuccinylation of peptide. Q9NXA8. Purified SirT5, succinyl-peptide AMC, trypsin-coupled fluorescence. inhibition, % at 15 µM. 330,000 tested, 1.1% active; in the data active means inhibition above about 15%
# Target sequence (Q9NXA8 whole entry, looked up): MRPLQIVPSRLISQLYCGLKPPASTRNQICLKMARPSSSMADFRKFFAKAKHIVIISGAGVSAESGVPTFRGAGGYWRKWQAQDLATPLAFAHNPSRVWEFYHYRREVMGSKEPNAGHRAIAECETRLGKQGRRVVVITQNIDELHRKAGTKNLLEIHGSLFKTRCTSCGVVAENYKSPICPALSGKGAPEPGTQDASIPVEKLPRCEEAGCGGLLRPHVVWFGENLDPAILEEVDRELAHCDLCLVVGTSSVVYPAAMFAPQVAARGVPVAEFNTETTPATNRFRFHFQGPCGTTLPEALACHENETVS
# DENV2 CPE rescue: inhibitors of DENV2 cytopathic effect | CPE inhibition, % at 9.99 µM | 350,000 tested, 1.7% active | DENV2-infected cells, cytopathic effect rescue, plate reader; in the data active means CPE inhibition above about 20%, passing the limit was not always enough; tested in BHK-21 cells;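 further: 0% = median of neutral control wells and 100% = median of positive control wells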
# S100A4 inh HTS: blocks human S100A4 binding to myosin IIA peptide | S100A4/TAMRA-MyoIIA peptide fluorescence polarization | inhibition, % at 10.7 µM | P26447 | 360,000 tested, 0.14% active;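 active means mean inhibition of at least 70% across replicates, with every replicate also reaching that level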
# Target sequence (P26447 whole entry, looked up): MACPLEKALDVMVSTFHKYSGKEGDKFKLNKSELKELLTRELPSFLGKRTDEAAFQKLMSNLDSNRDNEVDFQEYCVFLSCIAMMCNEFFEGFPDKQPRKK
#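 Assay system: human S100A4 monomer with TAMRA-labelled myosin IIA peptide / Buffer or medium: Calcium-containing HEPES buffer, pH 7.2 / Reagent: TAMRA-labelled myosin IIA heavy-chain peptide probe, 5 nM / Compound: one dose per compound / Timing: polarization read 5 min after assay mix addition, stable 5–60 min / Benchmarks: neutral control DMSO, positive control TFP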
# CaV13 ICDI inh: Disruptors of the CACNA1D IQ motif to Ca2+-dependent inactivation inhibitor domain association, primary screening, Förster resonance energy transfer in intact living …; HEK cells, CFP/YFP FRET ICDI-IQ, plate reader, 10 min; percent FRET-ratio fall versus neutral wells; inhibition, % at 12.3 µM; 340,000 tested, 0.098% active; AID 743397;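 active means mean replicate inhibition of at least 30% and at least 1% of replicates passing that level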;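 further: 0% = median of the neutral control wells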
# * marks the source's active call; other numbers are inactive results; ? = inconclusive; . = not tested or not shown.
SMILES,AF4-AF9 inh,SIRT5 block,DENV2 CPE rescue,S100A4 inh HTS,CaV13 ICDI inh
Cc1cccc(C)c1NC(=S)N(CCc1ccncc1)C(C)C,-8,16*,1,0,1
Cc1ccc(NC(=S)Nc2cccc3cnccc23)cc1,3,1,72*,4,-5
O=C(C[C@@H]1CC[C@H]2[C@@H](COC[C@H](O)CN2C(=O)c2ccccc2F)O1)NCc1ccccc1,-7,-2,86*,-1,.
CC=Cc1ccc2n(c1=O)C[C@H]1[C@H](CO)[C@@H](C(=O)NCc3cccc(F)c3)[C@@H]2N1S(C)(=O)=O (mixture of isomers),-1,-23,14,-6,.
COc1ccc(S(=O)(=O)Nc2ccc3c(c2)CC(=O)N([C@H](C)CO)C[C@H](C)[C@@H](CN(C)Cc2ccc(Oc4ccccc4)cc2)O3)cc1,4,2,2,10,.
COc1ccccc1NC(=O)N1CC(=O)N2[C@@H](CO)[C@H](c3ccc(C#Cc4ccc(F)cc4)cc3)[C@@H]2C1,1,2,33*,-5,.
CCCC(=O)Nc1ccc2c(c1)OC[C@@H](C)N(Cc1ccccn1)C[C@@H](C)[C@H](OC)CN(C)C2=O,-1,3,1,6,.
CC(C)C#Cc1cnc2c(c1)C(=O)N([C@H](C)CO)C[C@H](C)[C@@H](CN(C)C(=O)CN1CCOCC1)O2,-5,39*,-4,-16,.
CN(C(=O)c1cccc(NC(=O)Cc2ccc(NC(=O)C3CCN(C(=O)C4CCCCC4)CC3)cc2)c1)C1CCCCC1,-8,25*,1,-3,-10
CCCCOC(=O)CCN1C(=O)/C(=C2\SC(=S)N(CCC(=O)OCCCC)C2=O)SC1=S,6,.,75*,7,-4
CC1CCN(C(=O)C2CCC(=O)N(Cc3ccc(Cl)cc3)C2)CC1 (configuration not stated),-22,23*,-4,-3,-3
Cc1ccc(S(=O)(=O)N[C@@H]2CC[C@@H](CC(=O)N3CCN(c4ccccc4)CC3)O[C@@H]2CO)cc1,1,24*,-5,6,.
O=C1OC(c2ccccc2)(N(Nc2ccccc2)c2ccccc2)c2ccccc21 (configuration not stated),3,-3,24*,-6,-17
Cc1ccc(S(=O)(=O)Nc2ccc3c(c2)C(=O)N([C@H](C)CO)C[C@H](C)[C@H](CN(C)S(C)(=O)=O)OCCCC[C@H](C)O3)cc1,0,-1,18,-13,.
CCN(CC(=O)Nc1c(F)cccc1F)C(=O)C1CCN(S(=O)(=O)c2ccc(F)cc2)CC1,4,-3,28*,1,-6
CCCCN(CC)CCCNC(=S)Nc1ccc2nc(N3CCN(C)CC3)cc(C)c2c1,26*,-4,?,3,-3
Cc1noc(C)c1S(=O)(=O)Nc1ccc2c(c1)CC(=O)N([C@H](C)CO)C[C@@H](C)[C@@H](CN(C)C(=O)NC(C)C)O2,-2,3,46*,-6,.
CCN(C[C@H]1[C@H](c2ccccc2)[C@H](CO)N1CC1CC1)C(=O)c1ccccn1,-3,-2,5,-11,.
COc1ccccc1N(CC(=O)N1CCCCCC1)S(=O)(=O)c1ccc(C)cc1,5,1,15,-2,-4
C[C@@H]1CN([C@@H](C)CO)C(=O)c2cc(NS(=O)(=O)c3ccccc3)ccc2O[C@@H](C)CCCCO[C@@H]1CN(C)S(=O)(=O)c1ccccc1,2,17*,-5,-17,.
CO[C@H](CN(C)CC1CCOCC1)[C@H](C)CN(C(=O)Nc1ccc(F)cc1)[C@@H](C)CO,0,4,5,-3,.
CO[C@H]1CC[C@H]2CCOc3ccc(C#N)cc3C(=O)N(C)CCCC(=O)N(C)C[C@H]1O2,1,0,-5,30,.
Cc1ncc(CN2CCCC(C(=O)Nc3ccc(-c4ccco4)cc3)C2)cn1 (configuration not stated),40*,1,9,-5,-3
Cc1noc(C)c1COc1ccc(C(=O)N2CCN(S(=O)(=O)c3cccc(F)c3)CC2)cc1,-5,28*,1,-6,-5
CCCC(=O)Nc1ccc2c(c1)OC[C@@H](C)N(Cc1ccccn1)C[C@H](C)[C@H](OC)CN(C)C2=O,0,-1,-3,5,.
SMILES,AF4-AF9 inh,SIRT5 block,DENV2 CPE rescue,S100A4 inh HTS,CaV13 ICDI inh
CC(C)C#Cc1cnc2c(c1)C(=O)N([C@H](C)CO)C[C@@H](C)[C@H](CN(C)C(=O)c1cnccn1)O2,-9,-3,8,5,.
C[C@@H]1CN([C@@H](C)CO)C(=O)c2cc(NC(=O)Cc3cn(C)c4ccccc34)ccc2O[C@H]1CN(C)C(=O)Nc1ccccc1,1,.,35*,-14,.
C[C@@H]1CN([C@H](C)CO)C(=O)c2cc(NS(=O)(=O)c3ccc(F)cc3)ccc2O[C@H]1CN(C)CC1CC1,0,10,19,70,.
CCN(CC(=O)Nc1cc(Cl)ccc1C)C(=O)c1ccc2c(c1)NC(=O)C(C)S2 (configuration not stated),0,0,50*,-4,-4
C#CCOCCOCCOCCNc1nc(N2CCN(C(=O)C([C@@H](C)O)n3cc([C@@H](N)CCCCN)nn3)CC2)nc(N2CCN(C(=O)[C@H](CO)n3cc([C@@H](N)C(C)C)nn3)CC2)n1 (some centres not stated),54*,-3,-20,-15,-9
C[C@H](CO)N1C[C@H](C)[C@@H](CN(C)C(=O)Nc2ccc(F)cc2)OCCCC[C@H](C)Oc2ccc(NC(=O)Cc3ccccc3)cc2C1=O,-2,7,-11,-7,.
CNC[C@H]1OCCCC[C@H](C)Oc2ccc(N(C)C)cc2C(=O)N([C@H](C)CO)C[C@H]1C,8,-2,4,6,.
C[C@H](NC(=O)[C@@H]1[C@@H](CO)[C@@H]2Cn3c(cccc3=O)[C@@H]2N1C(=O)C1CC1)c1ccccc1,-1,3,-4,-15,.
O=C(NC1CCC1)[C@H]1[C@H](CO)[C@H]2Cn3c(ccc(C4=CCCC4)c3=O)[C@H]2N1C(=O)C1CCC1,-1,-17,-3,-10,.
C[C@@H]1CCCCO[C@@H](CN(C)Cc2ccc(C(F)(F)F)cc2)[C@@H](C)CN([C@@H](C)CO)C(=O)c2cc(NS(=O)(=O)c3ccc(F)cc3)ccc2O1,2,12,6,-32,.
CCCn1c(O)c(/C=C2\C=NN=C2c2ccccc2)sc1=S,.,.,.,.,-8
C[C@H]1CN([C@@H](C)CO)C(=O)c2cc(NC(=O)CCC(F)(F)F)ccc2O[C@H]1CN(C)S(C)(=O)=O,-2,-2,13,2,.
COc1ccc(CN(C)C[C@@H]2OCCCC[C@H](C)Oc3ccc(NS(=O)(=O)c4cn(C)cn4)cc3C(=O)N([C@@H](C)CO)C[C@H]2C)cc1,-8,-1,-2,110*,.
COc1cccc(-c2ccc3c(c2)O[C@H](CN(C)C(=O)C2CCCCC2)[C@@H](C)CN([C@@H](C)CO)S3(=O)=O)c1,9,?,-5,-26,.
O=C(O)C(Cc1ccc(Cl)cc1)NS(=O)(=O)c1ccc(Cl)cc1 (configuration not stated),-3,-3,23*,-1,-4
